Measured values from publication PMC4518544 (Journal of medicinal chemistry, 2015).
Entries after “also recorded” stand apart in the source; their conditions may differ. Read-outs that look alike come from different tables or passages of the source. Values belong to the molecule of their own block, whether it stands above or below them.

Experiments:
Grp94 [1] = biological target: T1, Grp94 (Canis lupus familiaris, UniProt P41148); assay: FP competition binding assay, Grp94; design: species or system Canine; conditions: for decrease in Grp94 activity on linker substitution: relative to S-linked 9g; for diminished potency for Grp94 on substitution of N3 with C: relative to 18a and 18c; for decrease in affinity for Grp94 of N3-substituted compounds: compared to the N9-series; for Hsp90α/Grp94: ratio of IC50 values, Table 4
Grp94 [2] = biological target: T1, Grp94; conditions: cited from earlier work
TLR9 = TLR9 assay in transfected HEK 293T cells; type: cell-based; conditions: 24 h treatment
In short: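 HEK 293T cells were transfected with HA-tagged human TLR9 and split onto chamber slides 24 h later, then treated 24 h at varying concentrations. Cells were fixed (4% paraformaldehyde, 20 min), permeabilized (0.1% Triton X-100, 10 min) and blocked (3% BSA, 30 min). Staining used anti-HA (1:250, 1 h) or normal rabbit IgG, then Cy3 anti-rabbit (1:400), with DAPI mounting. Confocal imaging; fluorescence intensity was normalized to cell number.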

[3] = test system: TNFα production in cells stimulated by LPS; assay: TNFα ELISA, Raw264.7 cells stimulated with LPS; type: cell-based, mouse; conditions: Hsp90-mediated effect
Hsp70 = assay: Immunoblotting of Hsp70 in SKBr3 cells; type: cell-based
In short: (§1)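 SKBr3 cells were treated 24 h with DMSO or test compound and lysed in RIPA buffer (pH 7.4) with protease inhibitors. Protein was measured by BCA, and 5–50 μg was run on SDS–PAGE and transferred to nitrocellulose. Blots were probed for HER2 (1:500), Hsp70 (1:2500), cleaved PARP (1:2500) and β-actin (1:3000), then HRP secondary, ECL and film, with densitometry. Triplicate experiments.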

scanEDGE 97 kinase panel = assay: scanEDGE kinase competition binding panel; conditions: 10 μM
In short: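 Competition binding panel. Kinase, biotinylated-ligand streptavidin beads and test compound (from 40× DMSO stocks) were incubated 1 h at room temperature in binding buffer with 6 mM DTT. Beads were washed and eluted 30 min with 0.5 μM free ligand. Eluted kinase was measured by qPCR.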

Aqueous solubility = type: physicochemical; conditions: water
HER2 = assay: Immunoblotting of HER2 in SKBr3 cells; type: cell-based
In short: as §1

[4] = test system: CpG induced TNF-α production; assay: TNFα ELISA, Raw264.7 cells stimulated with CpG; type: cell-based, mouse; conditions: 18 h treatment
[5] = test system: HER2-overexpressing SKBr3 cells; conditions: cited from earlier work
[6] = test system: IGF-II secretion by differentiated myoblasts; assay: C2C12 differentiation and IGF-II secretion assay; type: cell-based, mouse; conditions: 24 h treatment
In short: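 C2C12 mouse myoblasts kept in DMEM with 10% FBS. Differentiation was induced by switching to DMEM with 2% horse serum (36–48 h). After the switch, cells were treated 24 h. Medium was incubated overnight at 4 °C in anti-IGF-II-coated ELISA wells, then detected with biotinylated anti-IGF-II, HRP-streptavidin and TMB. Read at 450 nm and quantified against a recombinant IGF-II standard curve.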

Hsp90α = Hsp90α (Homo sapiens, UniProt P07900); assay: FP competition binding assay, Hsp90α
Hsp90β = Hsp90β (Homo sapiens, UniProt P08238); assay: FP competition binding assay, Hsp90β
cleaved PARP = assay: Immunoblotting of cleaved PARP in SKBr3 cells; type: cell-based; conditions: 100 μM
In short: as §1

SKBr3 cells = assay: CellTiter-Glo cell viability assay; type: cell-based; conditions: 100 μM, 72 h
In short: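 SKBr3 cells were grown in McCoy's 5A with 10% FBS at 37 °C under CO2, then treated 72 h with vehicle or test compound in quadruplicate wells. Viable cells were measured by CellTiter-Glo ATP luminescence. Points are means, n = 4.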

Grp94 [7] = conditions: read-out: Kd for Grp94; cited from earlier work

T1 sequence (P41148 22-804): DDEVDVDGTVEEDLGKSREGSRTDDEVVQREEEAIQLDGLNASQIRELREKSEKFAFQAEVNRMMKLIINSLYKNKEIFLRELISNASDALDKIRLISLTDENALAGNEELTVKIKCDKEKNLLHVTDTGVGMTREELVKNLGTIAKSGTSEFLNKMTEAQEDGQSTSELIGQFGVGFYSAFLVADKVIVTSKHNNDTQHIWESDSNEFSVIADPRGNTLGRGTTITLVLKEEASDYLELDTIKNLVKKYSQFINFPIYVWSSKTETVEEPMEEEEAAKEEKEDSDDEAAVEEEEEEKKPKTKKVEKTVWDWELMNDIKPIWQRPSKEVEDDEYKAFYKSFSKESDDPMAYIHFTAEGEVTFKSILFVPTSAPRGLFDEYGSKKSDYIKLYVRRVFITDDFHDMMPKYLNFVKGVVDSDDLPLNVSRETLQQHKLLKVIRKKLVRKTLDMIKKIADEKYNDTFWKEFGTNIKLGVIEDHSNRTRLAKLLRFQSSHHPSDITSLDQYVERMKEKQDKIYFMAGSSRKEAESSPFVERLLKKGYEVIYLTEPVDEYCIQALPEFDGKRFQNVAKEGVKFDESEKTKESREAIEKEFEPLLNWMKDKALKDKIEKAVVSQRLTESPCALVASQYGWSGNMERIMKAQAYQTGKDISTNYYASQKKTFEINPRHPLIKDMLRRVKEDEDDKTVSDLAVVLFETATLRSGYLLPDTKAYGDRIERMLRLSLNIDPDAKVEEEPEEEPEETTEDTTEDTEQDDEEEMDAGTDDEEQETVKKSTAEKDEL
Sequence of Hsp90β (P08238 whole entry): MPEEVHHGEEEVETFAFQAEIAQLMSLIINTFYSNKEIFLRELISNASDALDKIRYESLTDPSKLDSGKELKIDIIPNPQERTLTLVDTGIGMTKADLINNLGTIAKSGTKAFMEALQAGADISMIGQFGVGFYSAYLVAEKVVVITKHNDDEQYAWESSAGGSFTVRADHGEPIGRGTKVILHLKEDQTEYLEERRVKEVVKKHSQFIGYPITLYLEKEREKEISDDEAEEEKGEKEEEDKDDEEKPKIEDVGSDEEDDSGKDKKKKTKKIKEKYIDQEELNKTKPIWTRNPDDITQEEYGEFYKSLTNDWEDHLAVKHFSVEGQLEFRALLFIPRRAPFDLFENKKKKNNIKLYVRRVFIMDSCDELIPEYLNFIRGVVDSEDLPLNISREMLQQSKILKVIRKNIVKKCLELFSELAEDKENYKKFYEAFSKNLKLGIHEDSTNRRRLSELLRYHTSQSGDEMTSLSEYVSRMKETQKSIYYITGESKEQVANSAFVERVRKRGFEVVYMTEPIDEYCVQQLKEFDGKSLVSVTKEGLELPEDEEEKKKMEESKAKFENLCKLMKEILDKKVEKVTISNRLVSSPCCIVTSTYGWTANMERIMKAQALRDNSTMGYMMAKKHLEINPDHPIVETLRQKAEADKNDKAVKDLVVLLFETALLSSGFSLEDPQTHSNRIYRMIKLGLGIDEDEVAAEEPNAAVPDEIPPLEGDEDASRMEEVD

Molecule: C#CCCCn1cnc(N)c2nc(Sc3cc(Cl)ccc3Cl)nc1-2 [9k′, 8-(2,5-Dichlorophenylthio)-3-(pent-4-ynyl)-3H-purin-6-amine]
IC50 (Grp94 [1]): 35.3 ± 5 µM
decrease in affinity for Grp94 of N3-substituted compounds (Grp94 [1]): 10–400 fold

Molecule: C#CCCCn1cnc(N)c2nc(Sc3ccc(Cl)cc3Cl)nc1-2 [9g′, 8-(2,4-Dichlorophenylthio)-3-(pent-4-ynyl)-3H-purin-6-amine]
IC50 (Grp94 [1]): 2.37 ± 0.79 µM
decrease in affinity for Grp94 of N3-substituted compounds (Grp94 [1]): 10–400 fold
Hsp90α/Grp94 (Grp94 [1]): >210 µM

Molecule: C#CCCCn1cnc(N)c2nc(Sc3ccccc3CO)nc1-2 [9c′, (2-(6-Amino-3-(pent-4-ynyl)-3H-purin-8-ylthio)phenyl)methanol]
IC50 (Grp94 [1]): > 100 µM

Molecule: CN(C)c1cc2c(cc1Sc1nc3c(N)nccc3n1CCNCC(C)(C)C)OCO2 [compound 22]
lower affinity for Grp94 than for Hsp90α or Hsp90β (Grp94 [2]): ~ 6 fold

Molecule: CC(C)NCCCn1c(Sc2cc(Cl)cc(Cl)c2)nc2c(N)ncnc21 [18c, 8-((3,5-Dichlorophenyl)thio)-9-(3-(isopropylamino)propyl)-9H-purin-6-amine]
expression of TLR9 in the post-ER compartment (TLR9): dose-dependently inhibited
TNFα production in cells stimulated by LPS [3]: lack of activity
selectivity for Grp94 over Hsp90α/β (Grp94 [1]): > 100 fold
Hsp70 induction (Hsp70; 24 h): no Hsp70 induction; also recorded: did not modulate
interaction with kinase panel (scanEDGE 97 kinase panel): inert
solubility (Aqueous solubility): > 10000 µg/mL
steady-state levels of HER2 kinase (HER2; HER2 overexpressing breast cancer cells, 24 h): reduced
CpG induced TNF-α production [4]: dose-dependently inhibited
growth of SKBr3 cells [5]: growth impairment
IGF-II secretion by differentiated myoblasts [6]: dose-dependently inhibited

Molecule: C#CCCCn1cnc(N)c2nc(Sc3ccc(C)cc3C)nc1-2 [compound 4, 8-(2,4-Dimethylphenylthio)-3-(pent-4-ynyl)-3H-purin-6-amine]
IC50 (Hsp90α): > 250 µM

Molecule: C#CCCCn1cnc(N)c2nc(Sc3cc(C(F)(F)F)ccc3Cl)nc1-2 [9m′, 8-(2-Chloro-5-(trifluoromethyl)phenylthio)-3-(pent-4-ynyl)-3H-purin-6-amine]
IC50 (Hsp90β): > 100 µM
IC50 (Grp94 [1]): > 100 µM
IC50 (Hsp90α): > 100 µM

Molecule: C#CCCCn1cnc(N)c2nc(Sc3ccc(OC)cc3OC)nc1-2 [9j′, 8-(2,4-Dimethoxyphenylthio)-3-(pent-4-ynyl)-3H-purin-6-amine]
IC50 (Grp94 [1]): > 100 µM

Molecule: COC(=O)c1c(O)cc(O)c(Cl)c1CCc1nccn1Cc1ccccc1 [compound 3]
Hsp70 induction (Hsp70; 100 μM): Hsp70 induction
PARP cleavage (cleaved PARP): minor PARP cleavage
cell viability (SKBr3 cells): cellular toxicity
HER2 level (HER2; SKBr3 cells, 100 μM): possibly a slight reduction in HER2
effect in SKBr3 cells (HER2; up to 10 μM): no effect
antiproliferative effects against SKBr3 cells [5]: lacked antiproliferative effects

Molecule: C#CCCCn1cnc(N)c2nc(Sc3cc(Cl)c(Cl)cc3Cl)nc1-2 [9v′, 3-(Pent-4-ynyl)-8-(2,4,5-trichlorophenylthio)-3H-purin-6-amine]
IC50 (Grp94 [1]): 2.08 µM
decrease in affinity for Grp94 of N3-substituted compounds (Grp94 [1]): 10–400 fold
Hsp90α/Grp94 (Grp94 [1]): >48 µM

Molecule: CC(C)NCCCn1cnc(N)c2nc(Sc3cc(Cl)cc(Cl)c3)nc1-2 [18c′, 8-((3,5-Dichlorophenyl)thio)-3-(3-(isopropylamino)propyl)-3H-purin-6-amine]
decrease in affinity for Grp94 of N3-substituted compounds (Grp94 [1]): 10–400 fold
Hsp90α/Grp94 (Grp94 [1]): >39 µM

Molecule: C#CCCCn1cnc(N)c2nc(Sc3ccccc3OC(F)(F)F)nc1-2 [9d′, 3-(Pent-4-ynyl)-8-(2-(trifluoromethoxy)phenylthio)-3H-purin-6-amine]
IC50 (Grp94 [1]): > 100 µM

Molecule: C#CCCCn1cnc(N)c2nc(Sc3cc(Cl)cc(Cl)c3)nc1-2 [9n′, 8-(3,5-Dichlorophenylthio)-3-(pent-4-ynyl)-3H-purin-6-amine]
IC50 (Hsp90β; read-out: IC50 Hsp90β, FP competition, Cy3B-GM probe): > 100 µM
decrease in affinity for Grp94 of N3-substituted compounds (Grp94 [1]): 10–400 fold
IC50 (Grp94 [1]; read-out: IC50 Grp94, FP competition, Cy3B-GM probe): 100 ± 8 µM

Molecule: C#CCCCn1cnc(N)c2nc(Sc3ccccc3Cl)nc1-2 [9a′, 8-(2-Chlorophenylthio)-3-(pent-4-ynyl)-3H-purin-6-amine]
IC50 (Grp94 [1]): 100 ± 10 µM
decrease in affinity for Grp94 of N3-substituted compounds (Grp94 [1]): 10–400 fold

Molecule: C#CCCCn1cnc(N)c2nc(Sc3ccccc3OC)nc1-2 [9b′, 8-(2-Methoxyphenylthio)-3-(pent-4-ynyl)-3H-purin-6-amine]
IC50 (Grp94 [1]): > 100 µM

Molecule: 5′-N-ethylcarboxamidoadenosine [NECA]
Kd (Grp94 [7]): 0.2 µM

Next, values leading:

decrease in Grp94 activity on linker substitution (Grp94 [1]): ~ 40 fold
Molecule: C#CCCCn1c(S(=O)(=O)c2ccc(Cl)cc2Cl)nc2c(N)ncnc21 [14b, 8-((2,4-Dichlorophenyl)sulfonyl)-9-(pent-4-yn-1-yl)-9H-purin-6-amine]

diminished potency for Grp94 on substitution of N3 with C (Grp94 [1]): 5–8 fold
Molecule: CC(C)NCCCn1c(Sc2cc(Cl)cc(Cl)c2)nc2c(N)nccc21 [18e, 2-((3,5-Dichlorophenyl)thio)-1-(3-(isopropylamino)propyl)-1H-imidazo[4,5-c]pyridin-4-amine]

IC50 (Grp94 [1]): > 100 µM
Molecule: C#CCCCn1cnc(N)c2nc(Sc3cc(C)ccc3C)nc1-2 [9l′, 8-(2,5-Dimethylphenylthio)-3-(pent-4-ynyl)-3H-purin-6-amine]

IC50 (Grp94 [1]): > 100 µM
Molecule: C#CCCCn1cnc(N)c2nc(Sc3cc(C)cc(C)c3)nc1-2 [9q′, 8-(3,5-Dimethylphenylthio)-3-(pent-4-ynyl)-3H-purin-6-amine]

IC50 (Grp94 [1]): 20 ± 5 µM
decrease in affinity for Grp94 of N3-substituted compounds (Grp94 [1]): 10–400 fold
Hsp90α/Grp94 (Grp94 [1]): >5 µM
Molecule: C#CCCCn1cnc(N)c2nc(Sc3c(C)cc(C)cc3C)nc1-2 [9w′, 8-(Mesitylthio)-3-(pent-4-ynyl)-3H-purin-6-amine]

decrease in Grp94 activity on linker substitution (Grp94 [1]): 4–6 fold
Molecule: C#CCCCn1c(Cc2ccc(Cl)cc2Cl)nc2c(N)ncnc21 [14d, 8-(2,4-Dichlorobenzyl)-9-(pent-4-yn-1-yl)-9H-purin-6-amine]

diminished potency for Grp94 on substitution of N3 with C (Grp94 [1]): 5–8 fold
Molecule: CC(C)NCCCn1c(Sc2ccc(Cl)cc2Cl)nc2c(N)nccc21 [18d, 2-((2,4-Dichlorophenyl)thio)-1-(3-(isopropylamino)propyl)-1H-imidazo[4,5-c]pyridin-4-amine]

decrease in potency for Grp94 (Grp94 [1]; relative to 9n, chain length five to six carbons): approximately 3 fold
Molecule: C#CCCCCn1c(Sc2cc(Cl)cc(Cl)c2)nc2c(N)ncnc21 [13b, 8-((3,5-Dichlorophenyl)thio)-9-(hex-5-yn-1-yl)-9H-purin-6-amine]

loss of affinity for Grp94 compared to PU-H71 (5) (Grp94 [1]): 10 fold
lower affinity for Grp94 compared to Hsp90α (Grp94 [1]): ~ 3 fold
Molecule: CC(C)NCCCn1c(Sc2cc3c(cc2N(C)C)OCO3)nc2c(N)ncnc21 [18g]

decrease in Grp94 activity on linker substitution (Grp94 [1]): 4–6 fold
Molecule: C#CCCCn1c(Oc2ccc(Cl)cc2Cl)nc2c(N)ncnc21 [14c, 8-(2,4-Dichlorophenoxy)-9-(pent-4-yn-1-yl)-9H-purin-6-amine]
